We go through 2 molecules from ChEMBL document CHEMBL3352107, “Development of radamide analogs as Grp94 inhibitors” (Bioorg Med Chem, 2014).

By IC50 is commonly meant the concentration at which inhibition is half-maximal.

Activity calls are given as the source filed them. No cut-off for these calls is given here.

Data set [1] relates to MDA-MB-231. The data set can be described thus: Antiproliferative activity against human MDA-MB-231 cells after 72 hrs by MTS/PMS proliferation assay. It counts as functional, cell-based. The note with it: MDA-MB-231, 72 h. An outline of the steps: (§1)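 Cells kept in RPMI1640 (RPMI 8226) or DMEM (MDA-MB-231) with nonessential amino acids, 2 mM L-glutamine, penicillin/streptomycin and 10% FBS at 37°C, 5% CO2. Seeded at 2000/well, attached overnight, then given compound across a concentration range in 1% DMSO final for 72 h. Viable cells read by MTS/PMS. 1% DMSO wells set as 100%. IC50 from separate triplicate experiments.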

The target in data set [2] is Heat shock protein HSP 90-alpha (Homo sapiens) (UniProt P07900). The data set can be described thus: Inhibition of Hsp90alpha in human RPMI18226 cells assessed as cyclin D1 degradation at 5 fold antiproliferative IC50 concentration by Western blot analysis. It counts as cell-based. An outline of the steps: (§2)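 Cells plated in 6-well plates and exposed 24 h to high and low compound concentrations, 15 μM radicicol, or DMSO only (0.25% DMSO final). Lysed in MPER with protease inhibitors on ice and clarified at 4°C. Protein measured by BCA. 20 μg per lane run reducing on SDS-PAGE, blotted to PVDF and probed with specific antibodies, HRP secondary, chemiluminescence. For IGF-II, medium volumes normalized to equal actin were blotted.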

In data set [3] the target is Endoplasmin (Homo sapiens) (UniProt P14625). The experiment in a line: Inhibition of Gpr94 in human RPMI18226 cells assessed as decrease in IGF-II secretion at 0.25 to 2 fold antiproliferative IC50 concentration by Western blot analysis. The format is cell-based. The method, boiled down:
as §2
For orientation: Immunoblotting shows a protein as a band on a membrane.

Data set [4] in a line: Antiproliferative activity against human RPMI18226 cells after 72 hrs by MTS/PMS proliferation assay. The format is functional, cell-based. The note with it: RPMI18226, 72 h. The method, boiled down: as §1
For data set [5], the target named is Heat shock protein HSP 90-alpha (Homo sapiens) (UniProt P07900). The data set can be described thus: Inhibition of Hsp90alpha in human MDA-MB-231 cells assessed as Akt degradation at 80 uM by Western blot analysis. The format is cell-based. An outline of the steps:
as §2

The subject of data set [6] is MDA-MB-231. The experiment in a line: Inhibition of cell migration in human MDA-MB-231 cells assessed as reduction of cell migrated into scratched area after 16 to 24 hrs by wound healing assay. The format is functional, cell-based. The method, boiled down:
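Cells seeded at 200000/well and grown 24 h to a confluent monolayer at 37°C, 5% CO2. Each well scratched with a sterile pipet tip and photographed at 0 h. Compound added at 2.5 up to 25 μM (0.25% DMSO final). Migration into the wound photographed at 16 and 24 h. Quadruplicate wells on two different days.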

Data set [7] concerns the target Heat shock protein HSP 90-alpha (Homo sapiens) (UniProt P07900). The data set can be described thus: Inhibition of Hsp90alpha in human MDA-MB-231 cells assessed as cyclin D1 degradation at 80 uM by Western blot analysis. It counts as cell-based. An outline of the steps: as §2
Data set [8] has as its target Endoplasmin (Homo sapiens) (UniProt P14625). The data set can be described thus: Inhibition of recombinant Grp94 (unknown origin) assessed as tracer bound at 25 uM after 24 hrs by fluorescence polarization assay relative to control. More on the design: scale not given: the % may be the effect or the level left. An outline of the steps: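 Single-point screen at 25 μM. Recombinant cGrp94 (10 nM) and FITC-geldanamycin tracer (6 nM) incubated 24 h at 4°C with rocking in HEPES pH 7.3 buffer containing molybdate, DTT, NP-40 and BGG (1% DMSO). Polarization read at 485/528 nm. Percent tracer bound scaled between DMSO mP (100%) and free tracer mP (0%). Geldanamycin 50 nM was the positive control. Triplicate.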
(In general: In fluorescence polarisation assays a small probe gives low polarisation when free and higher when bound to something large.)

The target is the same in data set [9]. The data set can be described thus: Binding affinity to Gpr94 in human MDA-MB-231 cells assessed as conformational change using 9G10 antibody by immunoblotting analysis. The format is cell-based. An outline of the steps: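 MDA-MB-231 cells treated overnight at 10 μM (high) or 1 μM (low). Radicicol 15 μM was the positive control and DMSO the negative control. Detergent lysates immunoprecipitated with the conformation-specific anti-Grp94 antibody 9G10, which recognizes only open, unliganded Grp94, on protein G magnetic beads. Precipitates immunoblotted for Grp94.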

Data set [10] concerns MDA-MB-231. The data set can be described thus: Cytotoxicity against human MDA-MB-231 cells at 2.5 to 25 uM after 24 hrs. The note with it: mda-mb-231, 24 h. It counts as cell-based.
Data set [11] deals with Heat shock protein HSP 90-alpha (Homo sapiens) (UniProt P07900). The experiment in a line: Inhibition of Hsp90alpha in human RPMI18226 cells assessed as Akt degradation at 5 fold antiproliferative IC50 concentration by Western blot analysis. It counts as cell-based. An outline of the steps:
as §2

The target in data set [12] is Endoplasmin (Homo sapiens) (UniProt P14625). The experiment in a line: Inhibition of Gpr94 in human MDA-MB-231 cells assessed as decrease in IGF-II secretion at 1 to 10 uM by Western blot analysis. It counts as cell-based. An outline of the steps:
as §2

Data set [13] has the same target. The experiment in a line: Binding affinity to Gpr94 in human RPMI18226 cells using 9G10 antibody by immunoblotting analysis. The format is cell-based. An outline of the steps: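 Radicicol 15 μM was the positive control and DMSO the negative control. Detergent lysates pulled down with conformation-specific anti-Grp94 antibody 9G10 on protein G magnetic beads, then immunoblotted for Grp94.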

The target in data set [14] is Heat shock protein HSP 90-alpha (Homo sapiens) (UniProt P07900). The data set can be described thus: Inhibition of Hsp90alpha in human RPMI18226 cells assessed as cyclin D1 degradation at 0.5 to 5 fold antiproliferative IC50 concentration by Western blot analysis. It counts as cell-based. An outline of the steps: as §2
Data set [15] shares this target. The data set can be described thus: Inhibition of Hsp90alpha in human MDA-MB-231 cells assessed as Akt degradation at 60 uM by Western blot analysis. It counts as cell-based. The method, boiled down:
as §2

Data set [16] shares this target. The experiment in a line: Inhibition of Hsp90alpha in human MDA-MB-231 cells assessed as cyclin D1 degradation at 60 uM by Western blot analysis. It counts as cell-based. An outline of the steps: as §2
For data set [17] the target is unchanged. The data set can be described thus: Inhibition of Hsp90alpha in human RPMI18226 cells assessed as Akt degradation at 0.5 to 5 fold antiproliferative IC50 concentration by Western blot analysis. It counts as cell-based. The method, boiled down:
as §2

Endoplasmin (Homo sapiens), sequence (P14625 whole entry): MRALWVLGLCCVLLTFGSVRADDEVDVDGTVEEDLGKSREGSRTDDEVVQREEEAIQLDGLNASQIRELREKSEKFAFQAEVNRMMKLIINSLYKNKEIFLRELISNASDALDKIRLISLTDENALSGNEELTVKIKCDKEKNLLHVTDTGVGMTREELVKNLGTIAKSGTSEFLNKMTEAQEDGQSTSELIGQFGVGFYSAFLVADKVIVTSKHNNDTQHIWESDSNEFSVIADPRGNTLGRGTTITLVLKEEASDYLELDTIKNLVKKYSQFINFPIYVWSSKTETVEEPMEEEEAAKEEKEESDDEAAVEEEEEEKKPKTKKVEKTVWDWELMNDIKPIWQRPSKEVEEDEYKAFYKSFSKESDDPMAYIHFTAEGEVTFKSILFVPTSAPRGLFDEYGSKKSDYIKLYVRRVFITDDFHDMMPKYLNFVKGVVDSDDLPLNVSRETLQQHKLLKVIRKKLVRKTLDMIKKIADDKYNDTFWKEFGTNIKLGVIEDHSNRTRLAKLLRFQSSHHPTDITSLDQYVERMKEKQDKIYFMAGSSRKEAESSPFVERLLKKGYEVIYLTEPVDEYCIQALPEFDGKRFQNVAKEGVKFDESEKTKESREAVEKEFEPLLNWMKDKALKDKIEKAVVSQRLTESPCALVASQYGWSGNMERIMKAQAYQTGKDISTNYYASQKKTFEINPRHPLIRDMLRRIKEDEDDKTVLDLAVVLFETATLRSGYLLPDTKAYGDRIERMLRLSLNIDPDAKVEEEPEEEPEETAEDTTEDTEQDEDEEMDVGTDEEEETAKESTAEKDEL

`COC(=O)c1c(O)cc(O)c(Cl)c1CCC(=O)Nc1nccs1`: the 50% inhibitory concentration (IC50) in the data set on MDA-MB-231 [1] was 16 µM; in [4], 7.83 µM. Further, the inhibition entry in [2], in data set [3], in [5], in [7], in data set [11] and in data set [12] was “Active” each time. Moreover, the inhibition entry in the data set on MDA-MB-231 [6] is “Dose-dependent effect”. Further, the Activity in data set [8] was 6.6%; in [9] it was “Dose-dependent effect”; in the data set with MDA-MB-231 [10], “Non-toxic”; in data set [13], “Dose-dependent effect”.
For the molecule `COC(=O)c1c(O)cc(O)c(Cl)c1CCC(=O)Nc1ccccn1`, the inhibition entry in data set [14], in data set [15], in [16] and in data set [17] was “inactive” each time. The IC50 with MDA-MB-231 [1] came to 12 µM; in [4], 9.12 µM. The inhibition entry in data set [3] and in data set [12] was “Active” each time. In addition, the inhibition entry in the data set with MDA-MB-231 [6] was “Dose-dependent effect”. Also, the Activity in data set [8] was 1%; in data set [9] it was “Dose-dependent effect”; in the data set on MDA-MB-231 [10] it was “Non-toxic”; in data set [13] it was “Dose-dependent effect”.
